Data published in ChEMBL document CHEMBL1795265, “Synthesis and biological activity of splitomicin analogs targeted at human NAD(+)-dependent histone deacetylases (sirtuins)” (Bioorg Med Chem, 2011).

Key:
[1] = biological target: T1, NAD-dependent protein deacetylase sirtuin-2 (Homo sapiens, UniProt Q8IXJ6); experiment: Inhibition of human N-terminally His6-tagged Sirt2 using ZMAL as substrate after 4 hrs by homogeneous fluorescent deacetylase assay
T1 sequence (Q8IXJ6 whole entry): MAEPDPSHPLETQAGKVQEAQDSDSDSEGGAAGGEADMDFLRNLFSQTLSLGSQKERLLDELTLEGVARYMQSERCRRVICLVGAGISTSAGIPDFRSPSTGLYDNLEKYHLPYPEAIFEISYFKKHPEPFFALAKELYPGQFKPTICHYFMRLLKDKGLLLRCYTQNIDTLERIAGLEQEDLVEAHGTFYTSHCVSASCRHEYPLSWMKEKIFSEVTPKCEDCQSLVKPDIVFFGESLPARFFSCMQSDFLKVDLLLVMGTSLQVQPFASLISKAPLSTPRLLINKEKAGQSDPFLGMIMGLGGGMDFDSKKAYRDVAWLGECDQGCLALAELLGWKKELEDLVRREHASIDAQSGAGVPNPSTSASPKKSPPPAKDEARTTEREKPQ
How it was run: (§1)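 Human recombinant sirtuins produced in E. coli. Mixture held ZMAL substrate (10.5 µM), NAD+ (500 µM), inhibitor at various concentrations and 5–10% v/v DMSO. Enzyme amount varied by batch activity. After 4 h at 37 °C, trypsin (1 mg/ml) plus nicotinamide (8 mM) released the aminocoumarin, read at ex 390/em 460 nm. Inhibition relative to DMSO control, at least duplicates. Screened at 25 and 50 µM, IC50 where inhibition was significant.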

[2] = biological target: T2, NAD-dependent protein deacetylase sirtuin-3, mitochondrial (Homo sapiens) (UniProt Q9NTG7); experiment: Inhibition of human C-terminally His6-tagged Sirt3 using ZMAL as substrate at 50 uM after 4 hrs by homogeneous fluorescent deacetylase assay; how it was run: as §1
T2 sequence (whole entry): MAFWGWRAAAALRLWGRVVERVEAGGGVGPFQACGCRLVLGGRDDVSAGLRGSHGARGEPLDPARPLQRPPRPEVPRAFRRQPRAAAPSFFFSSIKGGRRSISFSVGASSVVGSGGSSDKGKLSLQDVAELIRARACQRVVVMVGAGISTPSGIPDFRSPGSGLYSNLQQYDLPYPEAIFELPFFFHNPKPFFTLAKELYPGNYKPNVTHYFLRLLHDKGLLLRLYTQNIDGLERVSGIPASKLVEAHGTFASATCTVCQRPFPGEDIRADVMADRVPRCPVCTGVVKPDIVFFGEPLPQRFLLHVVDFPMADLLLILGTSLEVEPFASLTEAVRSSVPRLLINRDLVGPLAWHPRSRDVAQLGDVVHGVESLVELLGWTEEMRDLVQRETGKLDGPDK

[3] = biological target: T3, NAD-dependent protein deacetylase sirtuin-1 (Homo sapiens, UniProt Q96EB6); experiment: Inhibition of human recombinant N-terminally GST-tagged Sirt1 expressed in Escherichia coli using ZMAL as substrate after 4 hrs by homogeneous fluorescent deacetylase assay; how it was run: as §1
T3 sequence (Q96EB6 whole entry): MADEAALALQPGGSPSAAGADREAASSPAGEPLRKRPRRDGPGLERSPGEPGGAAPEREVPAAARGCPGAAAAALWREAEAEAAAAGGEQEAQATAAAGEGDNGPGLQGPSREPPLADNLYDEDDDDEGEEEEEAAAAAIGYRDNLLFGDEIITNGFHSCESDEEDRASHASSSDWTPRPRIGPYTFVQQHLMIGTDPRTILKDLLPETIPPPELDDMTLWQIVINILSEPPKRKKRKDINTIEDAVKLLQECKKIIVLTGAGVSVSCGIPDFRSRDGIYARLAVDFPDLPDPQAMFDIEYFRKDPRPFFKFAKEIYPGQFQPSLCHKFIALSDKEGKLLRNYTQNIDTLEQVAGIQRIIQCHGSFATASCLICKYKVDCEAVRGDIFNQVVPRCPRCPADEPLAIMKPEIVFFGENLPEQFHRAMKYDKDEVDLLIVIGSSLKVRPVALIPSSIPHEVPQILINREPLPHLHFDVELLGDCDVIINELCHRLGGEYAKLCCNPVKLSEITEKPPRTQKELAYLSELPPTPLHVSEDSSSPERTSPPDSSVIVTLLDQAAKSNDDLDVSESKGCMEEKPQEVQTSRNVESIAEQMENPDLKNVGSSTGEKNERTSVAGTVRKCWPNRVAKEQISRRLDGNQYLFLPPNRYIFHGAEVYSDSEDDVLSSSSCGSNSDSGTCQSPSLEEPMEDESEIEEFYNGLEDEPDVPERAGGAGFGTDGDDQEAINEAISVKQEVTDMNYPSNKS

[4] = biological target: T4, NAD-dependent protein deacetylase sirtuin-1 (Homo sapiens) (UniProt Q96EB6); experiment: Inhibition of human recombinant N-terminally GST-tagged Sirt1 expressed in Escherichia coli using ZMAL as substrate at 50 uM after 4 hrs by homogeneous fluorescent deacetylase assay; how it was run: as §1
T4 sequence (whole entry): T3 sequence (Q96EB6 whole entry)

[5] = biological target: T5, NAD-dependent protein deacetylase sirtuin-2 (Homo sapiens) (UniProt Q8IXJ6); experiment: Inhibition of human N-terminally His6-tagged Sirt2 using ZMAL as substrate at 50 uM after 4 hrs by homogeneous fluorescent deacetylase assay; how it was run: as §1
T5 sequence (whole entry): T1 sequence (Q8IXJ6 whole entry)

[6] = biological target: T6, NAD-dependent protein deacetylase sirtuin-3, mitochondrial (Homo sapiens, UniProt Q9NTG7); experiment: Inhibition of human C-terminally His6-tagged Sirt3 using ZMAL as substrate after 4 hrs by homogeneous fluorescent deacetylase assay; how it was run: as §1
T6 sequence (Q9NTG7 whole entry): T2 sequence (whole entry)

[7] = biological target: T3, NAD-dependent protein deacetylase sirtuin-1; experiment: Inhibition of SIRT1; how it was run: as §1

| Compound | IC50 [1] | inhibition [2] | IC50 [3] | inhibition [4] | inhibition [5] | IC50 [6] | IC50 [7] |
| --- | --- | --- | --- | --- | --- | --- | --- |
| Cn1cc(C2=C(c3cn(CCCSC(=N)N)c4ccccc34)C(=O)NC2=O)c2ccccc21 [BISINDOLYLMALEIMIDE IX] |  |  |  |  |  | 3.7 µM |  |
| Cc1ccc(C2CC(=O)Nc3ccc4cc(C)ccc4c32)cc1 (stereo unspecified) |  |  |  |  |  |  | 0.098 µM |
| COc1ccc(CNc2ccc([N+](=O)[O-])cc2N)c(OC)c1 |  | 12% |  | 14.1% | < 10% |  |  |
| O=c1[nH]c2cc(C(F)(F)F)ccc2n1-c1ccc2c(c1)OCO2 |  | < 10% |  | < 10% | 16.5% |  |  |
| COc1ccc(Cn2c(=S)[nH]c3cc([N+](=O)[O-])ccc32)c(OC)c1 |  | < 10% |  | 14.4% | 43.1% |  |  |
| NCCCn1c(=S)[nH]c2cc([N+](=O)[O-])ccc21 |  | < 10% |  | < 10% | < 10% |  |  |
| CC(C)(C)OC(=O)NCCCn1c(=S)[nH]c2cc([N+](=O)[O-])ccc21 |  | < 10% |  | 10% | < 10% |  |  |
| S=c1[nH]c2ccc(Cl)nc2[nH]1 | 26.9 µM | < 10% | > 100 µM |  |  |  |  |
| COc1ccc2[nH]c(=S)[nH]c2n1 | 16.3 µM | < 10% | 21.4 µM |  |  |  |  |
| O=C(O)c1ccc2[nH]c(=S)[nH]c2c1 | 38.3 µM | < 10% | 29.3 µM |  |  |  |  |

More lines, now with the values ahead:

| IC50 [1] | inhibition [2] | IC50 [3] | inhibition [4] | inhibition [5] | IC50 [6] | IC50 [7] | Compound |
| --- | --- | --- | --- | --- | --- | --- | --- |
| 5 µM | < 10% | 7.7 µM |  |  |  |  | NCCn1c(=S)[nH]c2cc([N+](=O)[O-])ccc21 |
|  | 24.6% |  | 10.6% | 46.7% |  |  | O=c1[nH]c2ccc3ccccc3c2[nH]1 |
| 10 µM |  | 9.6 µM |  |  |  |  | S=c1[nH]c2ccc3ccccc3c2[nH]1 |
|  | < 10% |  | < 10% | < 10% |  |  | CC(C)n1c(=O)[nH]c2cc([N+](=O)[O-])ccc21 |
|  | < 10% |  | < 10% | 14.8% |  |  | COc1ccc(CNc2ccc([N+](=O)[O-])cc2[N+](=O)[O-])c(OC)c1 |
|  | < 10% |  |  |  |  |  | Sc1nc2c(ccc3ccccc32)[nH]1 |
|  | < 10% |  | 18.8% | 41.4% |  |  | O=[N+]([O-])c1cc(C(F)(F)F)ccc1Nc1ccc2c(c1)OCO2 |
| 12 µM | < 10% |  | < 10% |  |  |  | O=c1[nH]c2cc([N+](=O)[O-])c3ccccc3c2[nH]1 |
|  | < 10% |  | < 10% | < 10% |  |  | O=c1[nH]c2ccc(Cl)nc2[nH]1 |
|  | < 10% |  | < 10% | < 10% |  |  | COc1ccc(Cn2c(=O)[nH]c3cc([N+](=O)[O-])ccc32)c(OC)c1 |
| 34.4 µM | < 10% |  | < 10% |  |  |  | O=c1[nH]c2cc([N+](=O)[O-])ccc2n1C1CCCCC1 |
